Results pooled from the literature.
ABL1 F317L phosphorylated: Tyrosine-protein kinase ABL1, phosphorylated (ABL1, Homo sapiens, UniProt P00519, F317L)
ABL1 Q252H phosphorylated: Tyrosine-protein kinase ABL1, phosphorylated (ABL1, Homo sapiens, UniProt P00519, Q252H)
ABL1 F317I phosphorylated: Tyrosine-protein kinase ABL1, phosphorylated (ABL1, Homo sapiens, UniProt P00519, F317I)
ABL1: Tyrosine-protein kinase ABL1 (ABL1, Homo sapiens, UniProt P00519)
ABL1 T315I phosphorylated: Tyrosine-protein kinase ABL1, phosphorylated (ABL1, Homo sapiens, UniProt P00519, T315I)
ABL1 T315I: Tyrosine-protein kinase ABL1 (ABL1, Homo sapiens, UniProt P00519, T315I)
ABL1 E255K: Tyrosine-protein kinase ABL1 (ABL1, Homo sapiens, UniProt P00519, E255K)
ABL1 H396P: Tyrosine-protein kinase ABL1 (ABL1, Homo sapiens, UniProt P00519, H396P)
ABL1 phosphorylated: Tyrosine-protein kinase ABL1, phosphorylated (ABL1, Homo sapiens, UniProt P00519)
ABL1 Q252H non-phosphorylated: Tyrosine-protein kinase ABL1, non-phosphorylated (ABL1, Homo sapiens, UniProt P00519, Q252H)

`Cc1cnc(Nc2ccc(C(=O)N3CCC(N4CCCC4)CC3)cc2)nc1-c1cc2ccccc2s1` has a remaining binding of 21% (ABL1 F317L phosphorylated; binding, competition with immobilised ligand; 1 µM).
With `N[C@H]1CCN(c2nccc(-c3cnn4ncccc34)n2)C1` the remaining binding was 100% (Tyrosine-protein kinase ABL1 (ABL1, Homo sapiens, UniProt P00519, F317L); binding; 1 µM).
The remaining binding of `CC1=C(C#N)[C@@H](c2ccc3[nH]nc(C)c3c2)C(C#N)=C(c2ccc(Cl)cc2)N1` is reported as 100% (ABL1 Q252H phosphorylated; cell-free assay, competition with immobilised ligand; 1 µM).
`Nc1ncc2c(n1)-c1c([nH]c3ccc(C#CC4CC4)cc13)CCCC2` gave a remaining binding of 86% (ABL1 F317I phosphorylated; binding, competition with immobilised ligand; 1 µM).
The remaining binding of `CNC(=O)[C@@H]1CC[C@@H](n2c(-c3ccc4cnccc4c3)nc3ccc(C(=O)NCc4cccc(C(N)=O)c4)cc32)C1` is reported as 100% (Tyrosine-protein kinase ABL1, phosphorylated (ABL1, Homo sapiens, UniProt P00519, E255K); binding, competition with immobilised ligand; 1 µM).
`CCOC(=O)c1c(C)[nH]c(/C=C2\C(=O)Nc3ccccc32)c1C` gave a remaining signal of 95.4% (ABL1; cell-free assay; 0.5 µM).
`Cc1nc(Cc2cccc(C(F)(F)F)c2)sc1-c1ccc(C(N)=O)nc1` gave a remaining binding of 83% (ABL1 F317I phosphorylated; binding; 1 µM).
`C=CC(=O)N1CCC(C(=O)NCC(=O)N2CCN(c3nc(-c4cnc(N)nc4C(F)F)nc(N4CCOCC4)n3)CC2)CC1` gave a remaining binding of 82% (ABL1 T315I phosphorylated; binding, competition with immobilised ligand; 1 µM).
`CC(=O)Nc1c(C(C)=O)c(=O)n(C)c2nc(-c3ccc(Cl)cc3Cl)c(-c3ccc(Cl)cc3)cc12` gave a remaining binding of 77% (Tyrosine-protein kinase ABL1, non-phosphorylated (ABL1, Homo sapiens, UniProt P00519, F317I); binding, competition with immobilised ligand; 1 µM).
`Cc1ccc(C(=O)NCc2ccsc2)cc1C#Cc1cn(C(C)C)c2ncnc(N)c12` has an activity vs control of 6% (ABL1 T315I; enzyme activity, inhibitor; 1 µM).
With `O=C(c1ccc(Nc2ncc(Cl)c(-c3ccc(Cl)s3)n2)cc1)N1CCC(N2CCCC2)CC1` the remaining binding was 4.2% (ABL1 Q252H phosphorylated; binding, competition with immobilised ligand; 1 µM).
`COc1cc(/C=C/C(=O)CC(=O)/C=C/c2ccc(O)c(OC)c2)ccc1O` gave an activity vs control of 82% (ABL1; enzyme activity, inhibitor; 1 µM).
`CN(CCCC(F)(F)F)c1nccc(-c2cnn3ncccc23)n1` gave a remaining binding of 98% (ABL1 E255K; binding; 1 µM).
`CCOC(=O)c1cc2cc(-c3cc(C(=O)NCc4ccc(C(=O)O)cc4)nn3C)ccc2[nH]1` gave a remaining binding of 92% (ABL1 T315I phosphorylated; cell-free assay, competition with immobilised ligand; 0.1 µM).
With `CNC(=O)c1cc2c(Oc3ccc(NC(=O)C4(C(=O)Nc5ccc(F)cc5)CC4)cc3)ccnc2cc1OC` the inhibition was 75% (ABL1 H396P; enzyme activity, inhibitor, radiometric; 1 µM).
`Cc1c(NC(=O)c2cc(C(N)=O)nc3cc(F)ccc23)c(C(F)(F)F)nn1Cc1ccc(C(C)(C)C)cc1` has a remaining binding of 85% (ABL1 T315I phosphorylated; cell-free assay, competition with immobilised ligand; 1 µM).
With `COc1cc(-c2cc(-c3ccc(N4CCNCC4)cc3)cnc2N)cc(OC)c1OC` the inhibition was 13% (ABL1 T315I; enzyme activity, inhibitor; 0.1 µM).
The inhibition of `COc1cc2ncnc(Nc3ccc(Oc4ccccc4)cc3C)c2cc1OC` is reported as 5% (ABL1 E255K; enzyme activity, inhibitor; 1 µM).
`O=C(Nc1c[nH]nc1C(=O)NC1CCNCC1)c1cc(F)cc(F)c1` gave a remaining binding of 100% (ABL1 F317L phosphorylated; binding, competition with immobilised ligand; 1 µM).
With `CN(c1ccnc(CNc2nc(Nc3ccc4c(c3)CC(=O)N4)ncc2C(F)(F)F)n1)S(C)(=O)=O` the remaining binding was 62% (Tyrosine-protein kinase ABL1, phosphorylated (ABL1, Homo sapiens, UniProt P00519, M351T); cell-free assay, competition with immobilised ligand; 1 µM).
With `Cc1cnc(NC2CCOCC2)nc1-n1cnc(C(=O)NC(CN)c2cc(F)cc(Cl)c2)c1` (stereo not drawn) the remaining activity was 108% (ABL1 H396P; enzyme activity, inhibitor, radiometric; 1 µM).
With `COc1cc2c(N3CCN(C(=O)Nc4ccc(OC(C)C)cc4)CC3)ncnc2cc1OCCCN1CCCCC1` the remaining signal was 104% (ABL1; cell-free assay; 0.5 µM).
The remaining binding of `C[C@@H](c1ccc(-n2cnc3c(N)ncnc32)cc1)N1CCc2nn(C)c(Cc3ccccc3)c2C1=O` is reported as 13% (Tyrosine-protein kinase ABL1, non-phosphorylated (ABL1, Homo sapiens, UniProt P00519, H396P); binding, competition with immobilised ligand; 0.1 µM).
The remaining signal of `Nc1ncnc2occ(-c3ccc(NC(=O)Nc4cc(C(F)(F)F)ccc4F)cc3)c12` is reported as 0% (Tyrosine-protein kinase ABL1, non-phosphorylated (ABL1, Homo sapiens, UniProt P00519, T315I); cell-free assay, inhibitor; 20 µM).
The remaining signal of `C[S+]([O-])c1ccc(-c2nc(-c3ccncc3)c(-c3ccc(F)cc3)[nH]2)cc1` (stereo not drawn) is reported as 97% (ABL1; cell-free assay; 0.5 µM).
`O=C(NCC1CCOCC1)c1n[nH]cc1NC(=O)c1c(F)cccc1F` has a remaining binding of 85% (ABL1 phosphorylated; binding, competition with immobilised ligand; 1 µM).
For `c1nc2c(Nc3ccc4c(c3)OCCO4)nc(Nc3ccc4c(c3)OCCO4)nc2[nH]1`, the binding vs control was 1.2% (ABL1 phosphorylated; binding, competition with immobilised ligand; 10 µM).
`O=C(c1ccc(Nc2nccc(-c3cc4ccccc4s3)n2)cc1)N1CCC(N2CCCC2)CC1` gave a remaining binding of 9.8% (ABL1 Q252H non-phosphorylated; binding, competition with immobilised ligand; 1 µM).
`O=C(Nc1cccnn1)N1CC(C/C=C/c2cncc(Oc3ccc(C(F)(F)F)cn3)n2)C1` gave a remaining binding of 82% (ABL1 phosphorylated; cell-free assay, competition with immobilised ligand; 1 µM).
The activity vs control of `Cc1cc(NC(=O)c2cccc3cc(-c4cccc5[nH]nc(N)c45)ccc23)ccc1F` is reported as 91% (Tyrosine-protein kinase ABL1 (ABL1, Homo sapiens, UniProt P00519, Y253F); enzyme activity, inhibitor; 0.1 µM).
With `O=C(NCCCN1CCOCC1)c1ccc(Nc2ncc(Cl)c(-c3ccc(Cl)s3)n2)cc1` the remaining binding was 36% (ABL1 phosphorylated; binding, competition with immobilised ligand; 1 µM).
With `O=C(NCc1ncc(C(F)(F)F)cc1Cl)c1ccc2c(c1)C1(CCS(=O)(=O)CC1)[C@@H](C1CC1)N2S(=O)(=O)c1ccc(F)cc1` the remaining binding was 100% (ABL1 Q252H non-phosphorylated; cell-free assay, competition with immobilised ligand; 1 µM).
With `CCCOc1ccc(OC)c(F)c1C(=O)c1ccc(C(=O)N[C@@H]2CNC[C@H]2NC(=O)c2ccc3[nH]ncc3c2)cc1` the remaining activity was 113% (Tyrosine-protein kinase ABL1 (ABL1, Homo sapiens, UniProt P00519, M351T); enzyme activity, inhibitor; 10 µM).
